Screens (PubChem)
thrombin 1536 = inhibitors of human thrombin | P00734 | inhibition, % at 5 µM | hit rate 0.26% among 220,000 | alpha-thrombin, Boc-VPR-AMC fluorogenic substrate cleavage;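 active means inhibition at or above 40%; inactive means inhibition below 40%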;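 further: 0% = enzyme with no compound and 100% = wells without enzyme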
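System: Human alpha-thrombin protein | Medium: pH 7.5 Tris (50 mM) with NaCl 150 mM, Tween 20 0.05% | Times: Enzyme reaction carried out at room temperature | Detection: AMC fluorescence, 355/460 nm | Evaluation: Percent inhibition scaled between no-compound controls and no-enzyme blanks | Benchmarks: Enzyme without compound as high, wells lacking enzyme as low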
FXIa inh = factor XIa (human) inhibition; P03951; purified FXIa, Boc-Glu-Ala-Arg-AMC fluorogenic substrate; inhibition, % at 5 µM; hit rate 0.14% among 220,000; AID 798;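 active means inhibition of at least 40%; inactive means inhibition below 40%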;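 further: fluorescence of freed AMC excited at 355 nm; 0% = enzyme without compound and 100% = no enzyme blank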
Target sequence (P03951 19-387 limits assumed): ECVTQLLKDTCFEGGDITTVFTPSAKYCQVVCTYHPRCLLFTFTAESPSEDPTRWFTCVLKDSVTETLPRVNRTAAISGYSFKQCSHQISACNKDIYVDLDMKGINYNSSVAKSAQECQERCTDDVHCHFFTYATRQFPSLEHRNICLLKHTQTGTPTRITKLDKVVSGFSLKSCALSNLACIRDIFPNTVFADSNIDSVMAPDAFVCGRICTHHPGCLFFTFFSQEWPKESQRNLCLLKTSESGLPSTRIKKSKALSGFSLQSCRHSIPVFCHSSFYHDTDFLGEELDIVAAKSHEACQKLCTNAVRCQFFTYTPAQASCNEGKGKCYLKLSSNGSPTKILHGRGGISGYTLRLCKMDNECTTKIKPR
Target sequence (P03951 388-625 limits assumed): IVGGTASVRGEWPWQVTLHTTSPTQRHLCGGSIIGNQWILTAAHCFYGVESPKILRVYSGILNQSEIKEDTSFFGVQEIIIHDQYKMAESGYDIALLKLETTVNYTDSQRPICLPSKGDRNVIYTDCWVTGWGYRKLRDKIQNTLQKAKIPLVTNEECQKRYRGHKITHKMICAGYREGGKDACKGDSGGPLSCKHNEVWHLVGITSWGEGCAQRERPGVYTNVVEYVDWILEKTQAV
Rce1 inhib = inhibitors of yeast Ras-converting enzyme. Q03530. yeast membranes, quenched prenylated peptide cleavage fluorescence. calls only. hit rate 0.27% among 290,000. AID 2563;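 active means fall in fluorescence gain of 50% or more versus controls, with final raw signal at or below 3038400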;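 further: plate controls were neutral control wells for no effect and wells lacking membranes for full effect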
FXIIa inh = factor XIIa (human) inhibition; P00748; purified FXIIa, Boc-QGR-AMC fluorogenic substrate, 2 h; inhibition, % at 5 µM; hit rate 0.3% among 220,000; AID 800; in the data active means inhibition above about 40%;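 further: 0% = enzyme with no compound and 100% = blank without enzyme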
Fh CTSL1 inh = blocks F. hepatica cathepsin L1 in PFM18AAP counter-screen; recombinant F. hepatica cathepsin L1, Z-Leu-Arg-MCA fluorescence; inhibition, % at 5.96 µM; hit rate 0.49% among 300,000;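 active means inhibition above the mean of all tested compounds plus 3 SD, set per screening campaign, cut at about 17% in these data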;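 further: 0% = plate median of test compound wells and 100% = 1 µM Z-Phe-Ala-diazomethylketone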
KLK5 inh = blocks human kallikrein 5 protease activity. recombinant hK5, fluorogenic AMC substrate cleavage. inhibition, % at 5 µM. hit rate 0.59% among 210,000;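 active means inhibition of 40% or more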;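 further: 0% = enzyme controls without compound and 100% = no-enzyme blanks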
* = called active by the depositor; i = inactive; . = no result shown; + = active, no number. An excerpt weighted towards active compounds, which were near 1.4% of everything screened.

SMILES	thrombin 1536	FXIa inh	Rce1 inhib	FXIIa inh	Fh CTSL1 inh	KLK5 inh
Cc1n[nH]c(C)c1CCC(=O)N/N=C/c1c[nH]c2ccccc12	2	48*	i	27	-2	58*
C=C(C)COc1ccc(-c2nc(N)ncc2-c2ccc(OC)cc2)c(O)c1	-2	0	i	6	.	1
O=C(O)c1ccc(Nc2nc3ccc(Cl)cc3[nH]2)cc1	.	.	+	.	-1	.
CCOc1ccc(-c2nc(CCl)cs2)cc1OC	-3	-5	+	-4	-1	-13
CCC(=O)Nc1ccc(NC(=O)CSc2nnnn2CC)cc1C	27	11	.	14	2	72*
Cc1cc(O)c(C(C)C)cc1NC(=O)Nc1cccc2ccccc12	-7	3	i	4	-1	-7
Cc1ccc(OCCOCCN2CCCCC2)c([N+](=O)[O-])c1	0	-6	i	-6	-2	-7
NC(=O)/C(=N\OC(=O)c1ccco1)c1nc(-c2ccc(Br)cc2)cs1	78*	5	i	41*	-7	-103
CCOc1ccc(NC(=O)CN(C)C(=O)c2sc3ccccc3c2Cl)cc1OCC	.	.	i	.	4	.
Cc1ccc(OCC(=O)Nc2ccccc2C(=O)N2CCCC2)cc1	.	.	i	.	-5	.
CCOc1ccc(N(CC(=O)NC2CC3CCC2C3)S(=O)(=O)c2ccccc2)cc1 (stereo unspecified)	.	.	+	.	2	.
Cc1ccc(C(C(=O)NCC2CCCO2)N(C(=O)c2snc(C(N)=O)c2N)c2ccccc2F)o1 (stereo unspecified)	.	.	i	.	19*	.
Cc1ccc(NC(=O)c2ccc(OC(=O)COc3cccc(Cl)c3)cc2)cc1	77*	7	i	8	-14	-15
Cc1ccc(C)c(NC(=O)CCC(=O)N2CCOc3ccccc32)c1	.	.	i	.	-1	.
CCOC(=O)CC1Sc2ccccc2NC1=O (stereo unspecified)	-23	2	i	3	-1	0
CC(/C=N/NC(=O)c1cc(C(C)C)[nH]n1)=C\c1ccccc1	46*	4	i	-5	1	29
CC(C)(C)OC(=O)N1CCC(c2cc(=O)n3[nH]cc(C(=O)Nc4ccc(F)c(Cl)c4)c3n2)CC1	-1	1	+	8	0	0
O=C(CCCn1c(=O)[nH]c2ccc(Br)cc2c1=O)NCc1ccc(Cl)cc1	13	11	+	16	4	21
O=C1NC(c2ccccc2OC(F)F)Oc2ccccc21 (stereo unspecified)	-3	-5	i	3	2	-4
Nc1cccc(-c2nc3ccccc3s2)c1	-11	-6	i	-19	3	-1
O=C(NC1CCCCC1)C(c1ccc2ncccc2c1)N(Cc1ccccc1)C(=O)c1ccc2c(c1)OCCO2 (stereo unspecified)	4	6	i	17	-1	-1
Cc1ccn2c(=O)nc(SCC(=O)N3CCCC3)nc2c1	.	.	i	.	17*	.
CCCc1cc(-c2ccc3c(c2)COc2c4ccccc4nn2-3)on1	.	.	i	.	2	.
COc1cccc(CN2C(=O)CCC2(C)C(=O)NCCc2ccc(OC)c(OC)c2)c1 (stereo unspecified)	.	.	i	.	-4	.
O=C(Cc1ccccc1)NC1(O)C(=O)c2ccccc2C1=O	2	2	i	9	34*	2
SMILES	thrombin 1536	FXIa inh	Rce1 inhib	FXIIa inh	Fh CTSL1 inh	KLK5 inh
N#Cc1cn(N2CCCCC2)c(=O)[nH]c1=O	.	.	i	.	-1	.
CCOCCCn1cnc2c(c1=O)c1nc3ccccc3nc1n2-c1ccccc1	21	13	i	54*	0	22
CCC(C)Sc1cc(-c2nc3ccccn3c2NC2CCCCC2)ccc1OC (stereo unspecified)	.	.	+	.	-1	.
NC(=S)N=Nc1c(O)n(Cc2ccc(F)cc2)c2ccccc12	8	8	+	5	6	-7
O=C(CNC(=O)c1cccc(F)c1)OCc1cc(=O)n2cc(Br)ccc2n1	-11	2	i	13	17*	-1
COc1cc(-c2nc3ccccn3c2/N=C/c2cc(OC)c(OC)c(OC)c2)ccc1O	.	.	+	.	-2	.
COc1ccc(N2C(=O)CC(Nc3cccc([N+](=O)[O-])c3)C2=O)cc1 (stereo unspecified)	17	18	i	44*	1	42*
CCOC(=O)c1c(N)nn(C(C)=O)c1-c1ccccc1	3	-7	i	-1	0	86*
Nc1nc(SCCO)[nH]c(=O)c1NC(=O)c1ccccc1F	-6	-7	i	8	4	-4
CC(C)[C@H](NC(=O)c1ccccc1)C(=O)NCCc1ccccc1	.	.	i	.	11	.
CC(C)[C@@H](C(=O)NC1CCCC1)N1C(=O)N2CCc3c([nH]c4ccccc34)[C@@]2(C)C1=O	.	.	i	.	-1	.
CCCCn1c(=O)c(CCC(=O)OCC(=O)NCc2ccc(OC)c(OC)c2)nc2ccccc21	-26	2	i	4	-1	-5
CC(=O)Nc1ccc(S(=O)(=O)Nc2cccc(-c3nc4ccccc4o3)c2)cc1	-8	4	+	-12	3	-16
CCCC(CCC(=O)Nc1ccn(-c2ccccc2)n1)C(=O)O (stereo unspecified)	-1	-6	i	11	-1	-3
O=C1CCCN1CC(O)CS(=O)(=O)c1ccccc1 (stereo unspecified)	-2	-7	+	3	2	-22
COc1ccc(NC(=O)CCCN2C(=O)C(c3ccccc3)Oc3cccnc32)c(OC)c1 (stereo unspecified)	.	.	i	.	0	.
COc1ccc(NC(=O)C2C3C=CC4(O3)C2C(=O)N(CCN2CCCCC2)C4C(=O)NC2CCCC(C)C2C)cc1 (stereo unspecified)	.	.	i	.	20*	.
COC(=O)Cc1c(C)nc2nc[nH]n2c1=O	14	-3	.	48*	2	54*
Cc1ccc(S(=O)(=O)N2CCc3cc4c(cc3C2C)OCCCO4)cc1 (stereo unspecified)	.	.	i	.	0	.
CC(/C=N/NC(=O)c1cc(C2CC2)[nH]n1)=C\c1ccccc1	-1	0	i	4	-3	1
Cc1cccc2sc(N(CCN3CCOCC3)C(=O)CCS(=O)(=O)c3ccccc3)nc12	.	.	i	.	17*	.
O=C(CCn1ccc2ccccc21)NC1CCCc2ccccc21 (stereo unspecified)	-3	-3	i	7	3	-17
O=C(NC(Cc1ccccc1)C(=O)O)OCc1ccccc1 (stereo unspecified)	-7	-1	i	4	-1	-3
CC(/C=C/C1(O)C(C)CC(O)CC1(C)C)OC1OC(CO)C(O)C(O)C1O (stereo unspecified)	3	3	i	7	55*	2
Nc1ccc(S(=O)(=O)NC2(C(F)(F)F)NC(=O)N(Cc3ccccc3)C2=O)cc1 (stereo unspecified)	.	.	i	.	-2	.
